In ChEMBL document CHEMBL1157556, “Synthesis and biological screening of a combinatorial library of beta-chlorovinyl chalcones as anticancer, anti-inflammatory and antimicrobial agents” (Bioorg Med Chem, 2010):
In brackets after ≈: the same amount, converted by molar mass.

How the values were obtained:
PANC-1 [1] = assay: Anticancer activity against human PANC1 cells at 700 nM after 48 hrs by propidium iodide fluorescence assay; type: functional
Procedure, shortened: (§1)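 Propidium iodide DNA-fluorescence assay. Seeding 3000–7500 cells/well, 24 h recovery at 37 °C in 5% CO₂. Compounds in 0.1% DMSO added to triplicate wells at 10 µM. Flavopiridol 700 nM and gemcitabine 500 nM as reference inhibitors. Plates frozen at −80 °C for 24 h, thawed to room temperature, fluorescence read at excitation 530 nm and emission 620 nm. Percent cytotoxicity calculated.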

HCT-116 [2] = assay: Anticancer activity against human HCT116 cells at 700 nM after 48 hrs by propidium iodide fluorescence assay; type: functional; procedure, shortened: as §1
ACHN [3] = assay: Anticancer activity against human ACHN cells at 700 nM after 48 hrs by propidium iodide fluorescence assay; type: functional; procedure, shortened: as §1
Calu-1 [4] = assay: Anticancer activity against human Calu1 cells at 700 nM after 48 hrs by propidium iodide fluorescence assay; type: functional; procedure, shortened: as §1
NCI-H460 [5] = assay: Anticancer activity against human H460 cells at 700 nM after 48 hrs by propidium iodide fluorescence assay; type: functional; procedure, shortened: as §1
THP-1 [6] = assay: Antiinflammatory activity in human THP1 cells assessed as inhibition of LPS-induced IL6 release at 1 uM after 24 hrs by ELISA; type: functional; details: THP-1, 24 h
Procedure, shortened: (§2)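 THP-1 cells grown in RPMI 1640 with 10% FBS, penicillin and streptomycin, then PMA-differentiated. Compounds in 0.5% DMSO preincubated 30 min at 37 °C before LPS (E. coli 0127:B8) stimulation. TNF-α and IL-6 release measured by kit per the manufacturer (BD Biosciences). Percent inhibition calculated relative to control. Dexamethasone 1 µM as reference.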

THP-1 [7] = assay: Antiinflammatory activity in human THP1 cells assessed as inhibition of LPS-induced TNFalpha release at 1 uM after 24 hrs by ELISA; type: functional; details: THP-1, 24 h; procedure, shortened: as §2
THP-1 [8] = assay: Cytotoxicity against human THP1 cells assessed as CCK8 release at 1 uM after 24 hrs by ELISA; type: cell-based; details: thp-1, 24 h
Procedure, shortened: (§3)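 Same THP-1 cytokine-assay cells, with compounds in 0.5% DMSO and LPS stimulation, were scored in parallel for cytotoxicity by CCK-8.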

Aspergillus flavus = assay: Antifungal activity against Aspergillus flavus MTCC 2501 at 100 ug/ml after 48 hrs agar diffusion method; type: functional; details: MTCC 2501, 48 h, read-out: IZ
Procedure, shortened: (§4)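 Fungal spore suspensions in sterile distilled water adjusted to 10⁶ cfu/mL; 0.1 mL spread on Sabouraud dextrose agar. Wells of 6 mm filled with 0.1 mL compound dilution in DMSO. DMSO (1%) control; nystatin (30 µg/mL) reference. Duplicate plates incubated at 28 °C for 48 h. Activity read as inhibition zone diameter in mm.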

Escherichia coli [9] = assay: Antibacterial activity against Escherichia coli MTCC 1650 at 50 ug/ml after 24 hrs agar diffusion method; type: functional; details: MTCC 1650, 24 h, read-out: IZ
Procedure, shortened: (§5)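 Agar well diffusion on Mueller Hinton agar seeded with 0.1 mL of a 10⁵ cfu/mL suspension in 0.85% saline. Compounds dissolved in DMSO, final concentrations 25–250 µg/mL, 0.1 mL loaded per 6 mm well. DMSO (1%) control; tetracycline (10 µg/mL) reference. Duplicate plates incubated 24 h at 37 °C. Inhibition zone read in mm. MIC taken as lowest concentration giving complete growth inhibition.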

Staphylococcus aureus [10] = assay: Antibacterial activity against Staphylococcus aureus MTCC 96 after 24 hrs; type: functional; details: MTCC 96, 24 h; procedure, shortened: as §5
ACHN [11] = assay: Anticancer activity against human ACHN cells at 10 uM after 48 hrs by propidium iodide fluorescence assay; type: functional; procedure, shortened: as §1
Candida albicans = assay: Antifungal activity against Candida albicans MTCC 227 at 100 ug/ml after 48 hrs agar diffusion method; type: functional; details: MTCC 227, 48 h, read-out: IZ; procedure, shortened: as §4
Penicillium chrysogenum = assay: Antifungal activity against Penicillium chrysogenum MTCC 1996 at 100 ug/ml after 48 hrs agar diffusion method; type: functional; details: MTCC 1996, 48 h, read-out: IZ; procedure, shortened: as §4
Bacillus subtilis [12] = assay: Antibacterial activity against Bacillus subtilis MTCC 1789 at 50 ug/ml after 24 hrs agar diffusion method; type: functional; details: MTCC 1789, 24 h, read-out: IZ; procedure, shortened: as §5
PANC-1 [13] = assay: Anticancer activity against human PANC1 cells at 10 uM after 48 hrs by propidium iodide fluorescence assay; type: functional; procedure, shortened: as §1
Klebsiella pneumoniae [14] = assay: Antibacterial activity against Klebsiella pneumoniae NCIM 2957 after 24 hrs; type: functional; details: NCIM 2957, 24 h; procedure, shortened: as §5
THP-1 [15] = assay: Antiinflammatory activity in human THP1 cells assessed as inhibition of LPS-induced IL6 release at 10 uM after 24 hrs by ELISA; type: functional; details: THP-1, 24 h; procedure, shortened: as §2
Aspergillus niger = assay: Antifungal activity against Aspergillus niger MTCC 1781 at 100 ug/ml after 48 hrs agar diffusion method; type: functional; details: MTCC 1781, 48 h, read-out: IZ; procedure, shortened: as §4
Klebsiella pneumoniae [16] = assay: Antibacterial activity against Klebsiella pneumoniae NCIM 2957 at 50 ug/ml after 24 hrs agar diffusion method; type: functional; details: NCIM 2957, 24 h, read-out: IZ; procedure, shortened: as §5
THP-1 [17] = assay: Cytotoxicity against human THP1 cells assessed as CCK8 release at 10 uM after 24 hrs by ELISA; type: cell-based; details: thp-1, 24 h; procedure, shortened: as §3
Escherichia coli [18] = assay: Antibacterial activity against Escherichia coli MTCC 1650 after 24 hrs; type: functional; details: MTCC 1650, 24 h; procedure, shortened: as §5
THP-1 [19] = assay: Antiinflammatory activity in human THP1 cells assessed as inhibition of LPS-induced TNFalpha release at 10 uM after 24 hrs by ELISA; type: functional; details: THP-1, 24 h; procedure, shortened: as §2
Staphylococcus aureus [20] = assay: Antibacterial activity against Staphylococcus aureus MTCC 96 at 50 ug/ml after 24 hrs agar diffusion method; type: functional; details: MTCC 96, 24 h, read-out: IZ; procedure, shortened: as §5
Bacillus subtilis [21] = assay: Antibacterial activity against Bacillus subtilis MTCC 1789 after 24 hrs; type: functional; details: MTCC 1789, 24 h; procedure, shortened: as §5
Proteus vulgaris [22] = assay: Antibacterial activity against Proteus vulgaris MTCC 1771 at 50 ug/ml after 24 hrs agar diffusion method; type: functional; details: MTCC 1771, 24 h, read-out: IZ; procedure, shortened: as §5
Trichoderma viride = assay: Antifungal activity against Trichoderma viride MTCC 167 at 100 ug/ml after 48 hrs agar diffusion method; type: functional; details: MTCC 167, 48 h, read-out: IZ; procedure, shortened: as §4
NCI-H460 [23] = assay: Anticancer activity against human H460 cells at 10 uM after 48 hrs by propidium iodide fluorescence assay; type: functional; procedure, shortened: as §1
HCT-116 [24] = assay: Anticancer activity against human HCT116 cells at 10 uM after 48 hrs by propidium iodide fluorescence assay; type: functional; procedure, shortened: as §1
Proteus vulgaris [25] = assay: Antibacterial activity against Proteus vulgaris MTCC 1771 after 24 hrs; type: functional; details: MTCC 1771, 24 h; procedure, shortened: as §5
Calu-1 [26] = assay: Anticancer activity against human Calu1 cells at 10 uM after 48 hrs by propidium iodide fluorescence assay; type: functional; procedure, shortened: as §1
PANC-1 [27] = assay: Anticancer activity against human PANC1 cells at 500 nM after 48 hrs by propidium iodide fluorescence assay; type: functional; procedure, shortened: as §1
NCI-H460 [28] = assay: Anticancer activity against human H460 cells at 500 nM after 48 hrs by propidium iodide fluorescence assay; type: functional; procedure, shortened: as §1
ACHN [29] = assay: Anticancer activity against human ACHN cells at 500 nM after 48 hrs by propidium iodide fluorescence assay; type: functional; procedure, shortened: as §1
HCT-116 [30] = assay: Anticancer activity against human HCT116 cells at 500 nM after 48 hrs by propidium iodide fluorescence assay; type: functional; procedure, shortened: as §1
Calu-1 [31] = assay: Anticancer activity against human Calu1 cells at 500 nM after 48 hrs by propidium iodide fluorescence assay; type: functional; procedure, shortened: as §1

CN1CC[C@H](c2c(O)cc(O)c3c(=O)cc(-c4ccccc4Cl)oc23)[C@H](O)C1 [ALVOCIDIB]
Activity (PANC-1 [1]): 75%
Activity (HCT-116 [2]): 71%
Activity (ACHN [3]): 68%
Activity (Calu-1 [4]): 68%
Activity (NCI-H460 [5]): 84%

C[C@@H]1C[C@H]2[C@@H]3CCC4=CC(=O)C=C[C@]4(C)[C@@]3(F)[C@@H](O)C[C@]2(C)[C@@]1(O)C(=O)CO [DEXAMETHASONE]
inhibition at 1 µM (THP-1 [6]): 84%
inhibition at 1 µM (THP-1 [7]): 73%
Activity (THP-1 [8]): 0%

COc1ccc(C(=O)/C=C/C=C(\Cl)c2ccc(Br)cc2)c(OC)c1
zone of inhibition at 100 µg/mL (Aspergillus flavus): 18 mm
zone of inhibition at 50 µg/mL (Escherichia coli [9]): 13 mm
MIC (Staphylococcus aureus [10]): 50 µg/mL (≈ 123 µM)
Activity (ACHN [11]): 39%
zone of inhibition at 100 µg/mL (Candida albicans): 12 mm
zone of inhibition at 100 µg/mL (Penicillium chrysogenum): 16 mm
zone of inhibition at 50 µg/mL (Bacillus subtilis [12]): 16 mm
Activity (PANC-1 [13]): 33%
MIC (Klebsiella pneumoniae [14]): 50 µg/mL (≈ 123 µM)
inhibition at 10 µM (THP-1 [15]): 36%
zone of inhibition at 100 µg/mL (Aspergillus niger): 12 mm
zone of inhibition at 50 µg/mL (Klebsiella pneumoniae [16]): 18 mm
Activity (THP-1 [17]): 0%
MIC (Escherichia coli [18]): 50 µg/mL (≈ 123 µM)
inhibition at 10 µM (THP-1 [19]): 0%
zone of inhibition at 50 µg/mL (Staphylococcus aureus [20]): 12 mm
MIC (Bacillus subtilis [21]): 50 µg/mL (≈ 123 µM)
zone of inhibition at 50 µg/mL (Proteus vulgaris [22]): 10 mm
zone of inhibition at 100 µg/mL (Trichoderma viride): 16 mm
Activity (NCI-H460 [23]): 16%
Activity (HCT-116 [24]): 22%
MIC (Proteus vulgaris [25]): 50 µg/mL (≈ 123 µM)
Activity (Calu-1 [26]): 27%

COc1ccc(C(=O)/C=C/C=C(\Cl)c2cccc(Cl)c2)c(OC)c1
zone of inhibition at 100 µg/mL (Aspergillus flavus): 15 mm
zone of inhibition at 50 µg/mL (Escherichia coli [9]): 12 mm
MIC (Staphylococcus aureus [10]): 50 µg/mL (≈ 138 µM)
Activity (ACHN [11]): 32%
zone of inhibition at 100 µg/mL (Candida albicans): 10 mm
zone of inhibition at 100 µg/mL (Penicillium chrysogenum): 10 mm
zone of inhibition at 50 µg/mL (Bacillus subtilis [12]): 18 mm
Activity (PANC-1 [13]): 32%
MIC (Klebsiella pneumoniae [14]): 50 µg/mL (≈ 138 µM)
inhibition at 10 µM (THP-1 [15]): 7%
zone of inhibition at 100 µg/mL (Aspergillus niger): 14 mm
zone of inhibition at 50 µg/mL (Klebsiella pneumoniae [16]): 16 mm
Activity (THP-1 [17]): 0%
MIC (Escherichia coli [18]): 50 µg/mL (≈ 138 µM)
inhibition at 10 µM (THP-1 [19]): 0%
zone of inhibition at 50 µg/mL (Staphylococcus aureus [20]): 16 mm
MIC (Bacillus subtilis [21]): 50 µg/mL (≈ 138 µM)
zone of inhibition at 50 µg/mL (Proteus vulgaris [22]): 13 mm
zone of inhibition at 100 µg/mL (Trichoderma viride): 13 mm
Activity (NCI-H460 [23]): 31%
Activity (HCT-116 [24]): 37%
MIC (Proteus vulgaris [25]): 50 µg/mL (≈ 138 µM)
Activity (Calu-1 [26]): 40%

Nc1ccn([C@@H]2O[C@H](CO)[C@@H](O)C2(F)F)c(=O)n1 [GEMCITABINE]
Activity (PANC-1 [27]): 71%
Activity (NCI-H460 [28]): 68%
Activity (ACHN [29]): 70%
Activity (HCT-116 [30]): 76%
Activity (Calu-1 [31]): 70%
